Test results as given in ChEMBL document CHEMBL4251608, “Emimycin and its nucleoside derivatives: Synthesis and antiviral activity” (Eur J Med Chem, 2018).
pEC50: −log10 of the molar value. Active and inactive are the calls of the source. The calls are words filed in the database; no cut-off is given here.

Tests used:
Influenza A virus = assay: Antiviral activity against Influenza A virus A/Ned/378/05(H1N1) infected in MDCK cells assessed as reduction in virus-induced cytopathic effect by MTS assay; type: functional, organism-based
H3N2 subtype = assay: Antiviral activity against Influenza A virus A/HK/7/87(H3N2) infected in MDCK cells assessed as reduction in virus-induced cytopathic effect by MTS assay; type: functional, organism-based; settings: A/Hong Kong/7/1987(H3N2)
Influenza B virus = assay: Antiviral activity against Influenza B virus B/Ned/537/05 infected in MDCK cells assessed as reduction in virus-induced cytopathic effect by MTS assay; type: functional, organism-based; settings: B/Ned/537/05, MDCK
[1] = Cytotoxicity against MDCK cells assessed as reduction in cell viability by MTS assay; type: cell-based, Canis lupus familiaris; settings: dog
[2] = Cytotoxicity against MDCK cells assessed as alteration in cell morphology by microscopic method; type: cell-based, Canis lupus familiaris; settings: dog
Summary of the method: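 MDCK cells exposed to compounds (up to 100 µM) and examined microscopically. MCC taken as the minimum concentration causing a detectable alteration of normal cell morphology.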

[3] = test system: Respiratory syncytial virus; assay: Antiviral activity against RSV infected in human HeLa cells at 100 uM; type: functional, organism-based
HeLa = assay: Cytotoxicity against human HeLa cells at 100 uM; type: cell-based
Human betaherpesvirus 5 [4] = assay: Antiviral activity against HCMV AD169 infected in HEL cells assessed as reduction in virus-induced cytopathic effect after 6 to 7 days; type: functional, organism-based; settings: Human betaherpesvirus 5, AD169, HEL
Summary of the method: (§1)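 Confluent HEL fibroblasts were inoculated with 100 CCID50 of HCMV. After 2 h adsorption the inoculum was removed and cells were incubated with varying compound concentrations. Viral cytopathicity was recorded 6-7 days post-infection. […] Data are the mean of two independent experiments.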

Human betaherpesvirus 5 [5] = assay: Antiviral activity against HCMV Davis infected in HEL cells assessed as reduction in virus-induced cytopathic effect after 6 to 7 days; type: functional, organism-based; settings: Human betaherpesvirus 5, Davis; summary of the method: as §1
Human alphaherpesvirus 1 [6] = assay: Antiviral activity against HSV1 KOS infected in HEL cells assessed as reduction in virus-induced cytopathic effect after 2 to 3 days; type: functional, organism-based; settings: Human alphaherpesvirus 1, KOS
Summary of the method: (§2)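 Confluent HEL fibroblasts were infected with 100 CCID50 of HSV. After 2 h adsorption the virus was removed and cells were incubated with varying compound concentrations. Virus-induced cytopathicity was scored 2-3 days post-infection. […] Data are the mean of two independent experiments.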

Human alphaherpesvirus 1 [7] = assay: Antiviral activity against acyclovir-resistant HSV1 KOS harboring TK- mutant infected in HEL cells assessed as reduction in virus-induced cytopathic effect after 2 to 3 days; type: functional, organism-based; settings: Human alphaherpesvirus 1, KOS; summary of the method: as §2
Human alphaherpesvirus 2 = assay: Antiviral activity against HSV2 strain G infected in HEL cells assessed as reduction in virus-induced cytopathic effect after 2 to 3 days; type: functional, organism-based; settings: Human alphaherpesvirus 2, strain G; summary of the method: as §2
[8] = Cytotoxicity against HEL cells assessed as reduction in cell viability after 3 days by coulter counting method; type: cell-based; settings: human
Summary of the method: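 HEL fibroblasts seeded at 5 x 10^3 cells/well, left to proliferate 24 h, then given medium with varying compound concentrations. After 3 days at 37 °C, cells counted with a Coulter counter.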

[9] = Cytotoxicity against HEL cells assessed as alteration in cell morphology after 3 days by microscopic method; type: cell-based; settings: human
Summary of the method: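 HEL cells were treated with test compounds. MCC is the minimum concentration causing a microscopically detectable alteration of cell morphology. Data are the mean of two independent experiments.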

Human alphaherpesvirus 3 [10] = assay: Antiviral activity against TK-positive VZV Oka infected in HEL cells assessed as reduction in plaque formation after 5 days; type: functional, organism-based; settings: Human alphaherpesvirus 3, strain Oka vaccine, 120 h
Human alphaherpesvirus 3 [11] = assay: Antiviral activity against TK-defecient VZV 07-1 infected in HEL cells assessed as reduction in plaque formation after 5 days; type: functional, organism-based; settings: Human alphaherpesvirus 3, 07-1, HEL, 120 h
Escherichia coli = assay: Antibacterial activity against Escherichia coli; type: functional, organism-based
Enterococcus faecium = assay: Antibacterial activity against Streptococcus faecium; type: functional, organism-based
[12] = Selectivity index, ratio of CC50 for HEL cells to EC50 for TK-positive VZV Oka infected in HEL cells; type: toxicity, cell-based; settings: human, read-out: Ratio CC50/EC50
Summary of the method: (§3)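 SI = CC50/EC50, with both values from HEL fibroblasts. For the antiviral part, confluent cultures were inoculated with 100 CCID50 (HSV) or 20 PFU (VZV Oka). After 2 h adsorption the inoculum was removed and compounds added. Cytopathicity was scored at 2-3 days (HSV) and plaques at 5 days (VZV). CC50 came from Coulter counting of cell growth after 3 days.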

[13] = Selectivity index, ratio of CC50 for HEL cells to EC50 for HSV1 KOS infected in HEL cells; type: toxicity, cell-based; settings: human, read-out: Ratio CC50/EC50; summary of the method: as §3
[14] = Selectivity index, ratio of CC50 for HEL cells to EC50 for HSV2 strain G infected in HEL cells; type: toxicity, cell-based; settings: human, read-out: Ratio CC50/EC50; summary of the method: as §3
[15] = Ratio of EC50 for TK-defecient VZV 07-1 infected in HEL cells to EC50 for TK-positive VZV Oka infected in HEL cells; type: functional
Summary of the method: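 Confluent HEL fibroblasts were inoculated with 20 PFU of VZV, either TK− strain 07−1 or Oka. After 2 h adsorption the inoculum was removed and compound was added at varying concentrations. […] The ratio is the TK− EC50 over the Oka EC50.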

Human alphaherpesvirus 1 [16] = assay: Ratio of EC50 for acyclovir-resistant HSV1 KOS harboring TK- mutant infected in HEL cells to EC50 for HSV1 KOS infected in HEL cells; type: functional
Summary of the method: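 HEL fibroblasts were infected with 100 CCID50 of TK− ACV-resistant HSV-1 KOS or wild-type KOS, with 2 h adsorption, then incubated with varying compound concentrations. Cytopathicity was read at 2-3 days to give EC50 values. The ratio is TK− EC50 divided by wild-type EC50.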

Structure (SMILES)	pEC50 (Influenza A virus)	pEC50 (H3N2 subtype)	pEC50 (Influenza B virus)	CC50 [1] [µM]	MCC [2] [µM]	Activity [3]	Activity (HeLa)	pEC50 (Human betaherpesvirus 5 [4])	pEC50 (Human betaherpesvirus 5 [5])	pEC50 (Human alphaherpesvirus 1 [6])	pEC50 (Human alphaherpesvirus 1 [7])	pEC50 (Human alphaherpesvirus 2)	CC50 at 72 h [8] [µM]	pEC50 (Human alphaherpesvirus 3 [10])	pEC50 (Human alphaherpesvirus 3 [11])	also measured
O=c1c[n+]([O-])ccn1[C@@H]1O[C@H](CO)[C@@H](O)[C@H]1O	< 4.00	< 4.00	< 4.00	> 100	> 100	inactive	Non-Toxic	–	–	–	–	–	–	–	–	–
Nc1ccn(C[C@@H](CO)OCP(=O)(O)O)c(=O)n1 [CIDOFOVIR]	–	–	–	–	–	–	–	5.98	5.80	5.55	5.81	5.71	> 358	–	–	MCC at 72 h [9]: > 358 µM
O=c1c[n+]([O-])ccn1[C@H]1O[C@H](CO)[C@@H](O)[C@H]1O	< 4.00	< 4.00	< 4.00	> 100	> 100	inactive	Non-Toxic	–	–	–	–	–	–	–	–	–
O=c1c[n+]([O-])ccn1[C@H]1C[C@H](O)[C@@H](CO)O1	–	–	–	–	–	–	–	< 3.36	< 3.36	< 3.36	< 3.36	< 3.36	> 438	< 3.36	< 3.36	–
Cc1cn([C@@H]2O[C@H](CO)[C@@H](O)[C@H]2O)c(=O)c[n+]1[O-]	< 4.00	< 4.00	< 4.00	> 100	> 100	inactive	Non-Toxic	–	–	–	–	–	–	–	–	–
Cc1cn([C@H]2O[C@H](CO)[C@@H](O)[C@H]2O)c(=O)c[n+]1[O-]	< 4.00	< 4.00	< 4.00	> 100	> 100	inactive	Non-Toxic	–	–	–	–	–	–	–	–	–
Nc1nc2c(ncn2COCCO)c(=O)[nH]1 [ACYCLOVIR]	–	–	–	–	–	–	–	–	–	6.42	4.05	–	> 444	–	–	MCC at 72 h [9]: > 444 µM
O=c1c[n+]([O-])ccn1[C@@H]1C[C@H](O)[C@@H](CO)O1	–	–	–	–	–	–	–	< 4.06	< 3.36	< 3.36	< 3.36	< 3.36	> 438	3.36	< 3.36	–
O=c1c[n+]([O-])cc[nH]1	< 4.00	< 4.00	< 4.00	> 100	> 100	inactive	Non-Toxic	–	–	–	–	–	–	–	–	pEC50 (Escherichia coli): 5.00; pEC50 (Enterococcus faecium): 5.10
CCc1c[nH]c(=O)c[n+]1[O-]	< 4.00	< 4.00	< 4.00	> 100	> 100	inactive	Non-Toxic	–	–	–	–	–	–	–	–	–
CCc1cn([C@H]2O[C@H](CO)[C@@H](O)[C@H]2O)c(=O)c[n+]1[O-]	< 4.00	< 4.00	< 4.00	> 100	> 100	inactive	Non-Toxic	–	–	–	–	–	–	–	–	–
Cc1cn([C@@H]2C[C@H](O)[C@@H](CO)O2)c(=O)c[n+]1[O-]	–	–	–	–	–	–	–	< 4.09	< 3.39	< 3.39	< 3.39	< 3.39	> 412	3.48	< 3.39	–
CCc1cn([C@H]2C[C@H](O)[C@@H](CO)O2)c(=O)c[n+]1[O-]	–	–	–	–	–	–	–	< 4.11	< 4.11	5.07	< 3.41	3.84	> 390	5.11	3.86	–
Cc1cn([C@H]2C[C@H](O)[C@@H](CO)O2)c(=O)c[n+]1[O-]	–	–	–	–	–	–	–	< 3.39	< 3.39	5.75	4.23	4.76	> 412	6.00	5.16	MCC at 72 h [9]: 169 µM; selectivity ratio [12]: > 416; selectivity ratio [13]: 230; selectivity ratio [14]: 24; Ratio EC50 [15]: 7; Ratio EC50 (Human alphaherpesvirus 1 [16]): 30
O=c1[nH]c(=O)n([C@H]2C[C@H](O)[C@@H](CO)O2)cc1/C=C/Br [BRIVUDINE]	–	–	–	–	–	–	–	–	–	7.17	4.70	–	> 300	7.46	5.18	MCC at 72 h [9]: > 300 µM
Cc1c[nH]c(=O)c[n+]1[O-]	< 4.00	< 4.00	< 4.00	> 100	> 100	inactive	Non-Toxic	–	–	–	–	–	–	–	–	–
CCc1cn([C@@H]2C[C@H](O)[C@@H](CO)O2)c(=O)c[n+]1[O-]	–	–	–	–	–	–	–	< 4.11	< 4.11	3.76	< 3.41	3.69	> 390	3.85	3.76	–
CCc1cn([C@@H]2O[C@H](CO)[C@@H](O)[C@H]2O)c(=O)c[n+]1[O-]	< 4.00	< 4.00	< 4.00	> 100	> 100	inactive	Non-Toxic	–	–	–	–	–	–	–	–	–
